Activity calls are given as the source filed them. The rule behind the calls is not given here.
Legend:
[1] = system: J774.A1; assay: Cytotoxicity against mouse J774A1 macrophages grown in monolayers by MTT assay; type: cell-based
Method in brief: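 Monolayer J774.A1 cells were exposed to test solutions in PBS, 0.01-1 mM for pure compounds and 1-1000 µg/mL for extract. Viability was read by MTT assay and expressed as % of PBS-treated controls. Experiments were repeated at least three times with three or more observations each. ANOVA with Bonferroni.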

[2] = system: J774.A1; assay: Antiinflammatory activity against mouse J774A1 macrophages assessed as inhibition of LPS-induced iNOS expression at 1 mM treated 1 hr before LPS challenge and measured after 24 hrs by Western blot analysis; type: functional, cell-based
Method in brief: (§1)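 J774.A1 cells were given test solutions in PBS (0.01-1 mM) 1 h before and together with LPS (6 × 103 u/mL). After 24 h with LPS, cells were lysed and iNOS protein detected by Western blot with densitometry. Results are % inhibition versus LPS alone, from 3-6 independent experiments in triplicate. One-way ANOVA.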

[3] = Cytotoxicity against reconstituted human epidermal cells assessed as cell viability after 24 hrs by MTT assay; type: cell-based
Method in brief: (§2)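 Epidermis tissues were dosed topically with 50 µL of PBS solutions (extract 1-3%, compound 0.25-1%) in duplicate and kept at 37 °C, 5% CO2 for 24 or 72 h, with medium changed daily. Controls were PBS pH 7.2 and SDS 0.25%. After washing, MTT (0.5 mg/mL) was added for 3 h at 37 °C and OD read at 570 nm. Results are % viability versus PBS-treated epidermis.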

[4] = system: J774.A1; assay: Antiinflammatory activity against mouse J774A1 macrophages assessed as inhibition of LPS-induced NO release pretreated for 1 hr before LPS challenge measured after 24 hrs by Griess method; type: functional, cell-based
Method in brief: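 Nitrite measured in medium by Griess reaction 24 h after LPS (6 × 103 u/mL). J774.A1 cells plated at 1.5 × 106 in P60 plates. Test solutions in PBS (0.01-1 mM) were added 1 h before and again together with LPS. Nitrite was read against a sodium nitrite standard curve in culture medium. Inhibition is given as % versus LPS-only cells. At least 3 independent experiments, 3 replicates each.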

[5] = Cytotoxicity against reconstituted human epidermal cells assessed as cell viability after 72 hrs by MTT assay; type: cell-based; method in brief: as §2
[6] = system: J774.A1; assay: Antiinflammatory activity against mouse J774A1 macrophages assessed as inhibition of LPS-induced iNOS expression pretreated for 1 hr before LPS challenge and measured after 24 hrs by Western blot analysis; type: functional, cell-based; method in brief: as §1
[7] = organism: Homo sapiens; assay: Antiinflammatory activity against reconstituted human epidermis model assessed as inhibition of IL1alpha release after 72 hrs by ELISA relative to control; type: functional; details: Skin epidermis
Method in brief: (§3)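 Reconstituted human epidermis (0.63 cm2, differentiated from normal human keratinocytes) received 50 µL of PBS solutions applied topically. Concentrations were 1, 2, 3% for extract and 0.25, 0.5, 1% for pure compound. Tissues were held at 37 °C, 5% CO2, with daily medium change. Underlying medium was collected at 24 or 72 h and IL-1α (pg/mL) quantified by ELISA. Controls were PBS and SDS 0.25%. Three independent experiments.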

[8] = system: Skin epidermis; assay: Effect on morphological changes in reconstituted human epidermis model assessed as induction of tissue degeneration and necrosis after 24 hrs; type: functional
Method in brief: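 Reconstituted epidermis was dosed topically with PBS solutions at 1-3% (extract) or 0.25-1% (compound), with PBS and SDS 0.25% as controls. After 24 or 72 h, tissues were fixed in 10% formalin, dehydrated through ethanol and toluene, and paraffin-embedded. Sections of 5 µm were stained with H&E and examined by light microscopy at 200×.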

[9] = organism: Homo sapiens; assay: Antiinflammatory activity against reconstituted human epidermis model assessed as inhibition of IL1alpha release after 24 hrs by ELISA relative to control; type: functional; details: Skin epidermis; method in brief: as §3

C[C@@H]1O[C@@H](O[C@@H]2[C@@H](O)[C@H](OCCc3ccc(O)c(O)c3)O[C@H](CO)[C@H]2OC(=O)/C=C/c2ccc(O)c(O)c2)[C@H](O)[C@H](O)[C@H]1O [ACETOSIDE]
EC50 [1]: 490 µM
Activity [2]: Active

O=C(/C=C/c1ccc(O)c(O)c1)O[C@@H]1C2C=CO[C@H](O[C@@H]3O[C@H](CO)[C@@H](O)[C@H](O)[C@H]3O)C2[C@]2(CO)O[C@H]12 (some centres undefined) [VERMINOSIDE]
Activity [3]: Non-toxic
Activity [4]: Dose-dependent effect
Activity [5]: Non-toxic
Activity [6]: Dose-dependent effect

CCCCCCCCCCCCOS(=O)(=O)[O-].[Na+]
Activity [7]: 110 pg/mL
Activity [8]: Active
Activity [9]: 250 pg/mL

From ChEMBL document CHEMBL1158826, “Anti-inflammatory activity of verminoside from Kigelia africana and evaluation of cutaneous irritation in cell cultures and reconstituted human epidermis” (J Nat Prod, 2005)
